Experimental data as given in PubChem BioAssay AID2311 (NMMLSC, 2010).

molecular target: Regulator of G-protein signaling 19 (Homo sapiens) (UniProt P49795); experiment: RGS19-Galphao binding modulators, analog potency, SAR follow-up, biochemical, SAR compounds, multiplexed bead flow cytometry (AID 2311); conditions: Bead-bound RGS19 and AF488-Galphao binding
In short: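 material = Bead-immobilised biotinylated RGS19 in an RGS bead multiplex | probe or stimulus = 7 nM activated fluorescent Galphao | incubation = 30–90 min compound exposure at room temperature | detection = high-throughput flow cytometry, median green fluorescence of RGS19-coated beads | read-out basis = EC50 by logistic fit, converted to Ki | controls = DMSO wells and RGS-free bead controls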

Sequence of Regulator of G-protein signaling 19 (Homo sapiens) (P49795 whole entry, looked up): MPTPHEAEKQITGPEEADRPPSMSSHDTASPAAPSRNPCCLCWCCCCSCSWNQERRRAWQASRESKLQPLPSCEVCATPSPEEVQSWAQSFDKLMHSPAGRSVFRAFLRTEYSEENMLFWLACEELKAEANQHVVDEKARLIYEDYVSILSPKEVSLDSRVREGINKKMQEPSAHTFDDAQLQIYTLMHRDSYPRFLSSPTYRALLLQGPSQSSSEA

EC50 [nM] | SMILES
109 | NS(=O)(=O)c1ccc(N/N=C/c2ccc(O)c(O)c2O)c([N+](=O)[O-])c1

same assay, conditions: Bead-bound RGS19 and AF488-Galphao binding, measured here: Ki calculated from EC50

Ki [nM] | SMILES
160 | COc1ccc(C2=CC(=O)C=CC2=O)cc1
140 | CCOC(=O)c1sc(NC(=O)CSc2nnc(Cc3ccccc3)o2)c(C#N)c1C
460 | O=C(NCCCN1CCOCC1)c1sc2cc([N+](=O)[O-])ccc2c1Cl
110 | Cc1cc(Cl)ccc1N=c1ssnc1Cl
230 | CC1(C)OC(=O)C(=Cc2ccc(-c3ccc(S(N)(=O)=O)cc3)o2)C(=O)O1
350 | CCN=c1scc(C)n1/N=C/c1ccc(O)c(O)c1O
30 | CN1CCN(C2=C(Cl)C(=O)C(c3cnc(N4CCCCC4)s3)=C(Cl)C2=O)CC1
80 | O=C1C(Cl)=C(N2CCCCC2)C(=O)C(Cl)=C1c1cnc(N2CCCCC2)s1
550 | Cc1cccc(N2CCN(C(=O)COc3nsc4nc(C)cc(C)c34)CC2C)c1 (configuration not stated)
50 | Cc1[nH]n(-c2ccccc2)c(=S)c1C=NCCCN=Cc1c(C)[nH]n(-c2ccccc2)c1=S
100 | NS(=O)(=O)c1ccc(N/N=C/c2ccc(O)c(O)c2O)c([N+](=O)[O-])c1
750 | O=C(Cc1csc(N2CCOCC2)n1)N/N=C/c1ccc(O)c(O)c1O
90 | Cc1cccc(N2CCN(C(=O)Cn3sc4nc(C)cc(C)c4c3=O)CC2C)c1 (configuration not stated)
10 | CC(=O)OCCCNc1cc(Sc2nc3ccccc3s2)c2nonc2c1[N+](=O)[O-]
200 | CN=c1scc(C)n1/N=C/c1ccc(O)c(O)c1O
1160 | CCC(=O)NC(c1ccc(C)cc1)c1cc([N+](=O)[O-])c2cccnc2c1O (configuration not stated)
